Data taken from ChEMBL document CHEMBL4699650, “SAR Investigation and Discovery of Water-Soluble 1-Methyl-1,4-dihydroindeno[1,2-c]pyrazoles as Potent Tubulin Polymerization Inhibitors” (J Med Chem, 2020).

Legend:
[1] = Aqueous solubility of compound in DMSO at pH 7.4 by HPLC analysis; type: physicochemical; details: aqueous medium
Method in brief: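 Solubility measured at pH 7.4. DMSO stock (10 mg/mL) diluted in methanol to five levels to build an HPLC peak-area standard curve. Compound added to 1 mL buffer to make a saturated solution, and the peak area of that solution analysed by HPLC on a C18 column. Solubility calculated from the standard curve.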

[2] = system: HepG2; assay: Antiproliferation activity against human HepG2 cells assessed as cell growth inhibition measured after 72 hrs by MTT assay; type: functional
Method in brief: (§1)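 Cells grown in RPMI-1640 with 10% FBS at 37 °C, 5% CO2, seeded at 4−7 × 10³ cells/well and left to adhere overnight. Exposed to a range of concentrations for 72 h, then MTT (2.5 mg/mL stock) added for 4 h. Formazan dissolved in DMSO and absorbance read at 570 nm. GI50 taken as the concentration giving 50% growth inhibition, reported as mean ± SD of at least three independent experiments.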

[3] = system: HepG2; assay: Antitumor activity against human HepG2 cells xenografted in Balb/c mouse assessed as reduction in tumor volume administered orally as 0.5% MC suspension for 21 days relative to control; type: functional; parameters: scale not given: the % may be the effect or the level left; details: time 21 day
[4] = system: HCT-116; assay: Antiproliferation activity against human HCT116 cells assessed as cell growth inhibition measured after 72 hrs by MTT assay; type: functional; method in brief: as §1
[5] = Lipophilicity, log P of the compound in DMSO and n-octanol at pH 7.4 incubated for 10 hrs under stirred condition by HPLC analysis; type: physicochemical; details: n-octanol / aqueous phase pH 7.4, pH 7.4
Method in brief: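 Partition between n-octanol and water: mixture stirred at room temperature for 10 h, then left at 4 °C overnight. Each phase analysed separately by HPLC on a C18 column. Log P taken from the ratio of peak areas in n-octanol and water.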

[6] = system: A549; assay: Antiproliferation activity against human A549 cells assessed as cell growth inhibition measured after 72 hrs by MTT assay; type: functional; method in brief: as §1
[7] = Inhibition of porcine brain tubulin polymerization measured every 60 sec for 60 mins in presence of GTP by fluorescence assay; parameters: species or system Sus scrofa
Method in brief: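 Fluorescence kit assay using 2 mg/mL porcine brain tubulin with 2 mM MgCl₂, 0.5 mM EGTA, 1 mM GTP and 15% glycerol. Compound at various concentrations preincubated 1 min at 37 °C before adding the tubulin mix. Read at ex 355/em 460 nm every 60 s for 60 min. IC50 is the concentration giving 50% inhibition at 60 min; mean ± SD of ≥3 independent experiments.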

## CCOc1cccc(Nc2nn(C)c3c2Cc2cc(OCC)c(OCC(N)=O)cc2-3)c1
[1]
  solubility: < 5 µg/mL
[2]
  GI50: 8.6 nM
[3]
  Activity: 50%
[4]
  GI50: 39.6 nM
[5]
  logD at 10 h: 3.18
[6]
  GI50: 23.2 nM
[7]
  IC50: 4100 nM
